Laboratory results from ChEMBL document CHEMBL3259770, “Structure-activity relationship studies of the tricyclic indoline resistance-modifying agent” (J Med Chem, 2014).
In brackets after ≈: the same amount, converted by molar mass.

Experiments:
Staphylococcus aureus [1] = experiment: Antibacterial activity against methicillin-resistant Staphylococcus aureus ATCC BAA-44 after overnight incubation by broth microdilution assay in presence of 8 ug/ml cefazolin; type: functional
In short: (§1)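 Resensitization screen: compound from a 5 mg/mL DMSO stock, 2-fold serially diluted in MHB from 32 μg/mL final. Antibiotic was held at its CLSI-susceptible level: amoxicillin/clavulanic acid 4/2 μg/mL, cefazolin 8 μg/mL, meropenem 4 μg/mL. Final MRSA inoculum OD600 0.001, overnight at 37 °C with shaking. MRC was the concentration giving no visible overnight growth.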

Staphylococcus aureus [2] = experiment: Antibacterial activity against methicillin-resistant Staphylococcus aureus ATCC BAA-44 after overnight incubation by broth microdilution assay in presence of 4 ug/ml amoxicillin and 2 ug/ml clavulanic acid; type: functional; in short: as §1
Staphylococcus aureus [3] = experiment: Antibacterial activity against methicillin-resistant Staphylococcus aureus ATCC 33592 after overnight incubation by broth microdilution assay in presence of 4 ug/ml meropenem; type: functional; in short: as §1
[4] = Cytotoxicity against human HeLa cells after 24 hrs by CellTiter-Glo assay; type: cell-based
In short: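 HeLa cells seeded at 20 000 cells/well in DMEM with 10% FCS and 1% penicillin/streptomycin, grown 16 h at 37 °C, 5% CO2. Medium renewed, then compound added in DMSO to final 0.5–32 μg/mL, triplicate series. After 24 h at 37 °C, plates equilibrated to room temperature and viability read by CellTiter-Glo luminescence.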

Structure (SMILES) | MRC (Staphylococcus aureus [1]) [µg/mL] | MRC (Staphylococcus aureus [2]) [µg/mL] | MRC (Staphylococcus aureus [3]) [µg/mL] | GI50 at 24 h [4] [µg/mL]
C=C1CCC[C@@H]2N(C)c3ccc(Br)cc3[C@]12CCNS(=O)(=O)c1ccc(Cl)cc1 | >32 | >32 | >32 | 
C=C1CCC[C@@H]2Nc3ccc(Br)cc3[C@]12CCNS(=O)(=O)c1ccc(I)cc1 | 4 | 4 | 32 | 33 (≈ 57.6 µM)
C=C1CCC[C@@H]2N(S(=O)(=O)c3ccc(Cl)cc3)c3ccc(Br)cc3[C@]12CCNS(=O)(=O)c1ccc(Cl)cc1 | >32 | >32 | >32 | 
C=C1CCC[C@@H]2N(C(=O)c3ccc(Cl)cc3)c3ccc(Br)cc3[C@]12CCNS(=O)(=O)c1ccc(Cl)cc1 | >32 | >32 | >32 | 
C=C1CCC[C@@H]2Nc3ccc(Br)cc3[C@]12CCN(C)S(=O)(=O)c1ccc(Cl)cc1 | >32 | >32 | >32 | 
C=C1CCC[C@@H]2Nc3ccc(Br)cc3[C@]12CCN(S(=O)(=O)c1ccc(Cl)cc1)S(=O)(=O)c1ccc(Cl)cc1 | >32 | >32 | >32 | 
C=C1CCC[C@@H]2Nc3ccc(Br)cc3[C@]12CCN(C(=O)c1ccc(Cl)cc1)S(=O)(=O)c1ccc(Cl)cc1 | >32 | >32 | >32 | 
C=C1CCC[C@@H]2Nc3ccc(Br)cc3[C@]12CCNS(=O)(=O)c1ccc(Cl)cc1 | 4 | 4 | 4 | 17.1 (≈ 35.5 µM)
C=C1CCC[C@@H]2Nc3ccc(Cl)cc3[C@]12CCNS(=O)(=O)c1ccc(Cl)cc1 | 4 | 8 | 8 | 35 (≈ 80 µM)
C=C1CCC[C@@H]2Nc3ccc(C)cc3[C@]12CCNS(=O)(=O)c1ccc(Cl)cc1 | 16 | 16 | 32 | 
C=C1CCC[C@@H]2Nc3ccc(OC)cc3[C@]12CCNS(=O)(=O)c1ccc(Cl)cc1 | >32 | >32 | >32 | 
C=C1CCC[C@@H]2Nc3ccc(F)cc3[C@]12CCNS(=O)(=O)c1ccc(Cl)cc1 | 16 | 16 | 16 | 
C=C1CCC[C@@H]2Nc3ccccc3[C@]12CCNS(=O)(=O)c1ccc(Cl)cc1 | 16 | 16 | 16 | 
C=C1CCC[C@@H]2Nc3c(ccc4ccccc34)[C@]12CCNS(=O)(=O)c1ccc(Cl)cc1 | >32 | >32 | >32 | 
C=C1CCC[C@@H]2Nc3c(Br)cccc3[C@]12CCNS(=O)(=O)c1ccc(Cl)cc1 | 32 | >32 | 8 | 
C=C1CCC[C@@H]2Nc3cc(Br)ccc3[C@]12CCNS(=O)(=O)c1ccc(Cl)cc1 | 16 | 16 | 16 | 
C=C1CCC[C@@H]2Nc3cccc(Br)c3[C@]12CCNS(=O)(=O)c1ccc(Cl)cc1 | 16 | 32 | 16 | 
C=C1CCC[C@@H]2Nc3c(F)cc(Cl)cc3[C@]12CCNS(=O)(=O)c1ccc(Cl)cc1 | 16 | 16 | 32 | 
C=C1CCC[C@@H]2Nc3c(Cl)cc(Cl)cc3[C@]12CCNS(=O)(=O)c1ccc(Cl)cc1 | 4 | 4 | 4 | 13.6 (≈ 28.8 µM)
C=C1CCC[C@@H]2Nc3c(F)cc(Br)cc3[C@]12CCNS(=O)(=O)c1ccc(Cl)cc1 | 4 | 2 | 4 | 18.1 (≈ 36.2 µM)
C=C1CCC[C@@H]2Nc3ccc(Br)cc3[C@]12CCN | 32 | 32 | 32 | 
C=C1CCC[C@@H]2Nc3c(F)cc(Br)cc3[C@]12CCN | 32 | >32 | 16 | 16.2 (≈ 49.8 µM)

Structure (SMILES) | MRC (Staphylococcus aureus [1]) [µg/mL] | MRC (Staphylococcus aureus [2]) [µg/mL] | MRC (Staphylococcus aureus [3]) [µg/mL] | GI50 at 24 h [4] [µg/mL]
C=C1CCC[C@@H]2Nc3ccc(Br)cc3[C@]12CCNC(=O)C(F)(F)F | >32 | >32 | 32 | 
C=C1CCC[C@@H]2Nc3ccc(Br)cc3[C@]12CCNC(=O)CCCC | >32 | >32 | 32 | 
C=C1CCC[C@@H]2Nc3ccc(Br)cc3[C@]12CCNC(=O)c1ccc(Cl)cc1 | >32 | >32 | >32 | 
C=C1CCC[C@@H]2Nc3ccc(Br)cc3[C@]12CCNS(=O)(=O)c1ccccc1 | 8 | 8 | 16 | 
C=C1CCC[C@@H]2Nc3ccc(Br)cc3[C@]12CCNS(=O)(=O)c1ccc(C)cc1 | >32 | >32 | >32 | 
C=C1CCC[C@@H]2Nc3ccc(Br)cc3[C@]12CCNS(=O)(=O)c1ccc(F)cc1 | >32 | >32 | >32 | 
C=C1CCC[C@@H]2Nc3ccc(Br)cc3[C@]12CCNS(=O)(=O)c1ccc(Br)cc1 | 4 | 4 | 8 | 40 (≈ 76 µM)
C=C1CCC[C@@H]2Nc3ccc(Br)cc3[C@]12CCNS(=O)(=O)c1ccc(Cl)c(Cl)c1 | 2 | 4 | 4 | 12.8 (≈ 24.8 µM)
C=C1CCC[C@@H]2Nc3ccc(Br)cc3[C@]12CCNS(=O)(=O)c1ccc(Cl)cc1Cl | >32 | 8 | 4 | 
C=C1CCC[C@@H]2Nc3ccc(Br)cc3[C@]12CCNS(=O)(=O)c1ccc(C#N)cc1 | 8 | 16 | 16 | 
C=C1CCC[C@@H]2Nc3ccc(Br)cc3[C@]12CCNS(=O)(=O)c1ccc(NC(C)=O)cc1 | >32 | >32 | 32 | 
C=C1CCC[C@@H]2Nc3ccc(Br)cc3[C@]12CCNS(=O)(=O)c1ccccn1 | 32 | 32 | 32 | 
C=C1CCC[C@@H]2Nc3ccc(Br)cc3[C@]12CCNS(=O)(=O)c1ccc([N+](=O)[O-])cc1 | >32 | >32 | >32 | 
C=C1CCC[C@@H]2Nc3ccc(Br)cc3[C@]12CCNS(=O)(=O)c1ccc(N)cc1 | 16 | 16 | 16 | 
C=C1CCC[C@@H]2Nc3c(F)cc(Br)cc3[C@]12CCNS(=O)(=O)c1ccc(OC)cc1 | 4 | 8 | 8 | 49 (≈ 98.9 µM)
C=C1CCC[C@@H]2Nc3c(F)cc(Br)cc3[C@]12CCNS(=O)(=O)c1ccc(C)cc1 | 4 | 4 | 4 | 22 (≈ 45.9 µM)
C=C1CCC[C@@H]2Nc3c(F)cc(Br)cc3[C@]12CCNS(=O)(=O)c1ccc(F)cc1 | 4 | 4 | 4 | 18.3 (≈ 37.9 µM)
C=C1CCC[C@@H]2Nc3c(F)cc(Br)cc3[C@]12CCNS(=O)(=O)c1ccc(I)cc1 | 2 | 4 | 4 | 19.6 (≈ 33.1 µM)
C=C1CCC[C@@H]2Nc3c(F)cc(Br)cc3[C@]12CCNS(=O)(=O)c1ccc(Cl)c(Cl)c1 | 4 | 4 | 4 | 31 (≈ 58 µM)
C=C1CCC[C@@H]2Nc3c(F)cc(Br)cc3[C@]12CCNS(=O)(=O)c1ccc(NC(C)=O)cc1 | 32 | 32 | 16 | 32 (≈ 61.3 µM)
C=C1CCC[C@@H]2Nc3c(F)cc(Br)cc3[C@]12CCNS(=O)(=O)c1ccc(C#N)cc1 | 4 | 8 | 4 | 17 (≈ 34.7 µM)
C=C1CCC[C@@H]2Nc3c(F)cc(Br)cc3[C@]12CCNS(=O)(=O)c1ccc(C(F)(F)F)cc1 | 4 | 4 | 4 | 8.7 (≈ 16.3 µM)
